A word on the IC50: it is the concentration needed to halve the response being measured.

These results are taken from ChEMBL document CHEMBL2086279, “Synthesis of novel Schiff base analogues of 4-amino-1,5-dimethyl-2-phenylpyrazol-3-one and their evaluation for antioxidant and anti-inflammatory activity” (Bioorg Med Chem, 2012).

Structures are written as SMILES. Calls of active or inactive are those of the source. No cut-off for these calls is given here.

Series [1] concerns Radical scavenging activity. Briefly: Antioxidant activity assessed as DPPH free radical scavenging activity incubated for 30 mins. In kind it is functional. The essentials: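 Blois method, modified: 0.1 ml sample in ethanol (2.5–20 mg/mL) mixed with 4 ml 1.5 × 10^-5 M DPPH, kept dark at room temperature 30 min; absorbance at 520 nm used to calculate % radical scavenging.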
In general terms: The DPPH test is a chemical assay of radical scavenging.

Series [2] concerns RAW264.7. Briefly: Cytotoxicity against mouse RAW264.7 cells assessed as change in cell viability at 6 ug/mL incubated for 24 hrs by MTT assay. The format is cell-based. Conditions: raw264.7, 24 h. Summed up:
(§1)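 RAW264.7 (passage ≤20, DMEM/10% FBS) seeded 5 × 10^4 cells/well, exposed to compound 24 h; MTT (5 mg/ml stock) added 4 h, formazan dissolved in 0.04 N HCl/isopropyl alcohol, OD read at 570 and 630 nm.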

For series [3], the system named is RAW264.7. Briefly: Cytotoxicity against mouse RAW264.7 cells assessed as change in cell viability at 12 ug/mL incubated for 24 hrs by MTT assay. The format is cell-based. The following applies: raw264.7, 24 h. The essentials: as §1
For orientation: Tetrazolium dyes change colour on reduction, which living cells bring about.

The test system of series [4] is RAW264.7. Description: Cytotoxicity against mouse RAW264.7 cells assessed as change in cell viability at 25 ug/mL incubated for 24 hrs by MTT assay. The format is cell-based. The following applies: raw264.7, 24 h. Summed up: as §1
Series [5] deals with RAW264.7. Description: Cytotoxicity against mouse RAW264.7 cells assessed as change in cell viability at 50 ug/mL incubated for 24 hrs by MTT assay. The format is cell-based. Conditions: raw264.7, 24 h. The essentials: as §1
In series [6] the test system is RAW264.7. Briefly: Antiinflammatory activity in mouse RAW264.7 cells assessed as inhibition of LPS-induced nitric oxide production pre-treated for 30 mins before LPS stimulation measured 24 hrs post LPS challenge by Griess assay. The format is functional, cell-based. Summed up: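 LPS 200 ng/mL for 24 h after 30 min pretreatment at various concentrations; cells seeded 5 × 10^5/well overnight at 37 °C in DMEM/10% FBS. Nitrite in medium read with Griess reagent (1% sulfanilamide, 0.1% N-1-naphthylenediamine dihydrochloride, 2.5% phosphoric acid), 10 min, absorbance 570 nm, quantified against sodium nitrite standard curve.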
A general note: Nitrite, measured by Griess reagent, commonly stands in for NO production.

The subject of series [7] is RAW264.7. Description: Inhibition of iNOS mRNA expression in mouse RAW264.7 cells pre-treated for 30 mins before LPS stimulation measured 24 hrs post LPS challenge by RT-PCR. The format is functional, cell-based. Summed up: (§2)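 Cells pretreated with compound 30 min, then LPS 200 ng/mL for 24 h; total RNA extracted with TRIzol, quality checked by 260/280 absorbance; iNOS and COX-2 mRNA assessed by RT-PCR with gene-specific primers.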

Series [8] deals with RAW264.7. Description: Inhibition of COX2 mRNA expression in mouse RAW264.7 cells at 50 ug/mL pre-treated for 30 mins before LPS stimulation measured 24 hrs post LPS challenge by RT-PCR. The format is functional, cell-based. The essentials: as §2
The nature of series [9]: Solubility in DMSO. The format is physicochemical.

Take `Cc1c(/N=C/c2ccc(O)c(O)c2)c(=O)n(-c2ccccc2)n1C`: in [1], the IC50 worked out at 0.93 µM. Also, the Activity result was “Non-toxic” in [2]; “Non-toxic” in [3]; “Non-toxic” in [4]; “Non-toxic” in [5]; “Dose-dependent effect” in series [6]. For the same molecule, the inhibition result in series [7] was “Dose-dependent effect”. For the same molecule, the inhibition entry in [8] is “Active”.
`COc1ccc(/C=N/c2c(C)n(C)n(-c3ccccc3)c2=O)cc1C`: the IC50 in series [1] came out at 5.22 µM.
`Cc1c(/N=C/c2ccccc2/C=N/c2c(C)n(C)n(-c3ccccc3)c2=O)c(=O)n(-c2ccccc2)n1C`: the half-maximal inhibitory concentration (IC50) in series [1] is 3.14 µM.
On to `Cc1c(/N=C/c2ccc(Cl)cc2)c(=O)n(-c2ccccc2)n1C`, for which the IC50 in series [1] is 31.7 µM.
Regarding `O=C1O[C@H]([C@@H](O)CO)C(O)=C1O` [ASCORBIC ACID], the IC50 in series [1] turned out to be 0.41 µM.
For the molecule `Cc1c(/N=C/c2ccc(O)cc2)c(=O)n(-c2ccccc2)n1C`, in [1], the IC50 worked out at 18.8 µM.
Turning to `Cc1c(/N=C/c2ccccc2C=O)c(=O)n(-c2ccccc2)n1C`, the half-inhibitory concentration (IC50) in series [1] came to 34.5 µM.
For `COc1ccc(/C=N/c2c(C)n(C)n(-c3ccccc3)c2=O)c(OC)c1`, in series [1], the half-inhibitory concentration (IC50) worked out at 14.5 µM.
Take `Cc1c(/N=C/c2ccc(O)cc2O)c(=O)n(-c2ccccc2)n1C`: in series [1], the IC50 was determined as 2.5 µM.
`COc1ccc(/C=N/c2c(C)n(C)n(-c3ccccc3)c2=O)cc1`: in series [1], the IC50 was found to be 15.3 µM.
Regarding `Cc1c(/N=C/c2ccccc2)c(=O)n(-c2ccccc2)n1C`, the IC50 in series [1] stood at 31.3 µM.
Take `COc1ccc(/C=N/c2c(C)n(C)n(-c3ccccc3)c2=O)cc1OC`: the IC50 in [1] is 7.27 µM.
Regarding `COc1cc(/C=N/c2c(C)n(C)n(-c3ccccc3)c2=O)cc(OC)c1O`, the IC50 in [1] was determined as 1.66 µM.
In the case of `Cc1c(/N=C/c2c(O)cc(O)cc2O)c(=O)n(-c2ccccc2)n1C`, in [1], the IC50 was 0.44 µM. Moreover, in [9], the solubility result is reported as “Insoluble”.
